Screening data from PubChem.
Compounds with a hit are over-represented: about 1.4% of the library has one in this group of screens.
Rev-erbA mod: modulators of Rev-erb alpha DNA binding, primary screen, biochemical, FITC-DNA, fluorescence polarization, uHTS | Rev-erbα–FITC-DNA binding, 90 min | hit rate 0.79% among 370,000 | Nuclear receptor subfamily 1 group D member 1 (Homo sapiens), P20393 | activity, % at 10 µM | AID 1259318, 2017;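 active = activity above about 14%, limit read from the data; passing the limit was not always enough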;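 also: 0% = DMSO wells with 35 nM protein and 100% = DMSO wells with 750 nM protein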
NR2E3 ag-1: NR2E3 agonists in two-hybrid cells, primary screen, cell-based, luminescence, CHO-S, Gal4-NCOR/VP16-NR2E3; luciferase; Photoreceptor-specific nuclear receptor (Homo sapiens), Q9Y5X4; inhibition of corepressor binding, % at 3.98 µM; hit rate 0.35% among 360,000; AID 602229, 2012;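 active = inhibition above the mean of all tested compounds plus 3 SD, cut at about 70% in these data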;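 also: 0% = DMSO with NR2E3 transfected cells and 100% = cells lacking NR2E3 construct; higher means lower luciferase signal from less NR2E3 corepressor binding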
Target sequence (Q9Y5X4 whole entry, looked up, the tested form may be a part): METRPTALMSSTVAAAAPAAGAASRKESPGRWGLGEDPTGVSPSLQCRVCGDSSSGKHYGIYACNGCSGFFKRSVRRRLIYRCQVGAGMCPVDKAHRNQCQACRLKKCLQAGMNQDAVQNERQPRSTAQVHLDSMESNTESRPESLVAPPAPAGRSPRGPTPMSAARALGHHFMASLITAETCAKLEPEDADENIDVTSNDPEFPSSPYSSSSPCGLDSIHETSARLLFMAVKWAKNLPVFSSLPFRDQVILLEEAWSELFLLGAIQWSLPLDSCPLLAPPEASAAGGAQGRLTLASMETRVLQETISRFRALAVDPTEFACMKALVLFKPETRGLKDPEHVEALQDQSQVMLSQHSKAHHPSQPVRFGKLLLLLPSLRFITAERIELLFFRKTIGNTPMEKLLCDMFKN
NR2E3 ag-2: inhibitors of NR2E3-RetCOR corepressor binding, primary screen, NR2E3 agonist project, biochemical, TR-FRET, GST-NR2E3, biotin-RetCOR. inhibition of corepressor binding, % at 4.78 µM. AID 2300, 2010. hit rate 0.12% among 320,000. 1536-well;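 active = percent inhibition above the cutoff of mean plus 3 SD of all tested compounds, set per screening campaign, cut at about 20% in these data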;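 also: 0% = DMSO wells and 100% = biotin wells as full block of FRET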
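Material – GST-tagged NR2E3 plus biotinylated RetCOR corepressor · Quantity – NR2E3 fusion 1.35 nM · Times – 5 h incubation at 4 °C · Medium – pH 7.5 Tris-based buffer · Technique – TR-FRET, Eu(K)-anti-GST donor, streptavidin-D2 acceptor, ex 340, em 617/671 nm · Benchmarks – high control biotin, low control 0.6% DMSO · Format – 1536-well plates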
PG9 Ab binder: binders of HIV-1 gp120 antibody PG9, primary screen, biochemical, TR-FRET; HIV-1 gp120 / PG9 antibody interaction; TR-FRET gp120-PG9 antibody binding; inhibition, % at 6.7 µM; hit rate 0.43% among 360,000; in the data active = inhibition above about 8.5%
NR1D1 mod conf: modulators of Rev-erb alpha DNA binding, confirmation, biochemical, FITC-DNA, fluorescence polarization, single point. shares compounds with Rev-erbA mod. activation, % at 25 µM. 90 min. hit rate 61% among 3,000;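 active = activation at or above a set limit, or at least 3 SD above the negative control mean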;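 also: 0% = 35 nM protein with DMSO and 100% = 750 nM protein high control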
RORg DNA counter: modulation of RORgamma DNA binding, dose response, counter-screen for Rev-erb alpha modulator project, biochemical, fluorescence polarization, FITC-DNA; shares compounds with Rev-erbA mod; purified RORgamma protein-FITC-DNA binding; IC50, µM; hit rate 8% among 910; AID 1259320, 2017;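 active = Compounds whose fitted half-maximal concentration for disrupting protein-DNA binding is below 10 micromolar; the record names Rev-erb in its text, so the target is in doubt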
* marks the source's active call; other numbers are inactive results; i = inactive; . = not tested or not shown.

SMILES	Rev-erbA mod	NR2E3 ag-1	NR2E3 ag-2	PG9 Ab binder	NR1D1 mod conf	others
CC(C)(C)OC(=O)NCc1ccccc1/C=C/S(=O)(=O)NCc1ccccc1	-2	.	.	.	.
COc1cccc(-c2nnc3sc(-c4ccco4)nn23)c1	-2	-63	2	-1	.
C=CCN1C(=O)[C@@H](CC(=O)N2CCN(C(=O)OCC)CC2)[C@]2(C(=O)OC)CCCCC=C12	4	.	.	.	.
CN1C(=O)N(C)c2ccc(Br)c3cccc1c23	89*	-39	.	-2	81*	RORg DNA counter=>40
COc1nc2ccc(C)cc2cc1-c1noc(-c2cccnc2)n1	35*	-24	0	-2	7
CCCCN1C(=O)N2CCc3ccccc3C2CS1(=O)=O (stereo unspecified)	5	.	.	.	.
CCCCCCCC(=O)CC[C@@H]1[C@@H](C/C=C\CCCC(=O)OC(C)C)[C@@H](O)C[C@H]1O	-5	.	.	.	.
C[C@H]1Cn2nnc(-c3ccccc3)c2Cn2c3ccccc3c(=O)n21	0	.	.	.	.
COc1ccccc1NC(=O)c1sc2nc3n(c(=O)c2c1C)CCC3	43*	-24	1	1	29*
Cc1cc(C)c2nc(/N=C(\N)NC(=O)c3ccccc3)nc(C)c2c1	56*	4	2	-2	15
CC(O)(c1cccc(F)c1)c1nc(-c2cc3ccccc3o2)cs1 (stereo unspecified)	1	34	.	1	.
COc1cccc(-c2nc(CS(=O)(=O)CC(=O)NCc3ccc(Cl)cc3)c(C)o2)c1	29*	-22	-3	3	32*	RORg DNA counter=>40
COc1ccc2nc(C)cc(SCC(=O)NNC(=O)COc3ccc(C)cc3)c2c1	1	-1	-22	-12	.
CNC(=O)COC(=O)c1cc2c(C)nn(-c3ccc(F)cc3)c2s1	17*	14	0	1	14
COc1ccc(C(=O)/C(C#N)=N/Nc2ccc([N+](=O)[O-])cc2)cc1	44*	-59	1	1	36*	RORg DNA counter=>40
Cc1ccc(Cc2cnc(N3C(=N)SC(c4ccccc4)C3=O)s2)cc1 (stereo unspecified)	5	37	-4	-2	.
CCc1nnc(NC(=O)Cc2ccc(OC)cc2)s1	-3	-7	0	0	.
O=c1ccc2cc(S(=O)(=O)N3CCN(c4ccccc4F)CC3)ccc2[nH]1	-2	23	1	0	.
CCOC(=O)CSc1nc(-c2ccccn2)ncc1OC	0	-14	-4	-1	.
CCOC(=O)c1sc(=NC(=O)c2cccc(C)c2)n(C)c1C	-1	-48	4	1	.
CC(COc1ccccc1C#N)CN1CCC(C(O)(c2ccccc2)c2ccccc2)CC1 (stereo unspecified)	3	.	.	.	.
CN(C)C=Nc1ncc2c3ccccc3n(CCN(C)C)c2c1C#N	0	-15	3	-1	.
Cc1occc1C(=O)N/N=C/c1c(O)ccc2ccccc12	25*	-99	3	1	25*
CCCCOc1cccc(C2C(C(=O)c3ccc(C)o3)=C(O)C(=O)N2Cc2ccco2)c1 (stereo unspecified)	-1	22	.	2	.
CN(C)/C=C/c1oc2ccc(O)cc2c1[N+](=O)[O-]	37*	-39	-12	-27	17
SMILES	Rev-erbA mod	NR2E3 ag-1	NR2E3 ag-2	PG9 Ab binder	NR1D1 mod conf	others
COc1ccc(C2=NN(C(=O)CSc3ncccn3)C(c3cccc(OC)c3OC)C2)cc1 (stereo unspecified)	39*	0	0	-4	33*	RORg DNA counter=>40
COc1ccc2nc(SCC(=O)Nc3ccc(S(=O)(=O)N4CCCC4)cc3)c(C#N)cc2c1	109*	-23	-1	-2	74*	RORg DNA counter=>40
COc1ccc(NC(=O)C2CCCN(S(=O)(=O)c3ccc4[nH]c(=O)ccc4c3)C2)cc1OC (stereo unspecified)	23*	13	0	7	0
COc1ccc2oc(C(=O)Nc3ccccc3N3CCOCC3)c(C)c2c1	29*	-26	3	2	9
COc1ccc(-c2ccc(-c3noc(-c4ccccc4F)n3)c(OC)n2)cc1	38*	4	.	-2	39*	RORg DNA counter=>40
COc1ccc2nc(-c3ccccc3)cc(C(=O)OCC(=O)NC3CC3)c2c1	18*	8	.	0	2
N#Cc1c(-c2cccs2)cc(-c2cccnc2)nc1N	-2	-1	1	2	.
COc1ccc2c(c1)c(=O)oc1cc(OCC(=O)NC3CC3)ccc12	24*	-20	0	-2	34*	RORg DNA counter=i
O=C(NC1CCCN(c2ccc(C(F)(F)F)cn2)C1)c1cc(Cl)ccc1F (stereo unspecified)	20*	-21	1	0	13
CS(=O)(=O)c1ccc2nc(NC(=O)c3ccccc3)sc2c1	0	-111	0	0	.
CCCNC(=O)c1ccc(N2CCC3(CC2)CC(c2ccccc2)=NO3)c(NC(=O)c2cccc(OC)c2)c1	20*	-15	4	0	1
CN(CC(=O)Nc1ccc(F)c(F)c1F)C(=O)CCc1nc2sc3c(c2c(=O)[nH]1)CCCC3	19*	1	-2	0	17
COC(=O)C[C@H]1CC[C@H]2[C@H](COc3ccc(NC(=O)Cc4cccs4)cc3C(=O)N2C)O1	2	.	.	.	.
N[C@@H](CCC(=O)N[C@@H](CS)C(=O)NCC(=O)O)C(=O)O	-7	.	.	.	.
CCCCOc1ncnc2c1[nH]c1ccc(OCC)cc12	-13	-14	-1	1	.
Cn1nc(CC(=O)Nc2ccc3c(c2)CCC3)c2ccccc2c1=O	20*	26	.	-1	17*
Cc1ccc2nc(-c3ccccc3)c(Cc3cccc(Cl)c3)n2c1	0	-75	.	0	.
C[C@H]1[C@@H](NC(=O)c2cccc(C(F)(F)F)c2)CC[C@@]23CCCN2C(=O)CCC[C@@H]13	4	.	.	.	.
N#Cc1c(-c2ccccc2Cl)cc(C2CC2)nc1N	2	-1	3	2	.
C[C@@H]1COc2cccc(N3CCSCC3)c2S(=O)(=O)N1C	2	.	.	.	.
COc1cc(CCC(=O)OCC(=O)NCc2ccccc2)cc(OC)c1OC	.	12	-4	1	.
